According to ChEMBL document CHEMBL1641376, “Novel bis-, tris-, and tetrakis-tertiary amino analogs as antagonists at neuronal nicotinic receptors that mediate nicotine-evoked dopamine release” (Bioorg Med Chem Lett, 2011):
pIC50: −log10 of the molar value.

Experiments:
Format in all cases: functional, tissue-based
[1] = target: Neuronal acetylcholine receptor subunit alpha-6 (Rattus norvegicus) (UniProt P43143); assay: Antagonist activity at alpha6 nAChR in rat striatum assessed as inhibition of nicotine-induced [3H]dopamine release relative to nicotine
Neuronal acetylcholine receptor subunit alpha-6 (Rattus norvegicus), sequence (P43143 whole entry, the tested form may be a part): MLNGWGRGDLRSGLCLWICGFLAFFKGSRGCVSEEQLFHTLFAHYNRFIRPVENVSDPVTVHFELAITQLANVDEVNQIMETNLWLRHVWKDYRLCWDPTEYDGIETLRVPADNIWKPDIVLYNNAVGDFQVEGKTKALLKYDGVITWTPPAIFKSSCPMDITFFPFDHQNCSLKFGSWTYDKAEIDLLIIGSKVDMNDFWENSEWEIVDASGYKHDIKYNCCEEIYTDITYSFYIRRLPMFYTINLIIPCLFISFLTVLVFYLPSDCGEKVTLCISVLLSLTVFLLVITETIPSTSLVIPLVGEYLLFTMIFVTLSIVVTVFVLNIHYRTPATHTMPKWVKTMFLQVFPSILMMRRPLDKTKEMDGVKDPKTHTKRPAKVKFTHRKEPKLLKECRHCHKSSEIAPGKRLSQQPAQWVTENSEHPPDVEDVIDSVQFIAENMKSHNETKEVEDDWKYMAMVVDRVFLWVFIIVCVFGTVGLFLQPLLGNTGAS
Method in brief: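 [3H]DA release from superfused rat striatal slices was evoked by 10 μM nicotine and tested across a full analogue concentration range. IC50 and Imax were derived from the concentration-response curves, with inhibition relative to the nicotine response in the absence of analogue. 4–6 independent experiments.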

[2] = target: Neuronal acetylcholine receptor subunit alpha-6 (Rattus norvegicus, UniProt P43143); assay: Antagonist activity at alpha6 nAChR in rat striatum assessed as inhibition of nicotine-induced [3H]dopamine release
Neuronal acetylcholine receptor subunit alpha-6, sequence (P43143 whole entry, the tested form may be a part): as above
Method in brief: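 Superfused rat striatal slices preloaded with [3H]DA; release evoked by 10 μM nicotine. Screening used 100 nM analogue, with inhibition expressed as % of the nicotine response without analogue (≥3 independent experiments, each in duplicate). Compounds giving >40% inhibition had full concentration-response curves run to derive IC50 and Imax (4–6 independent experiments).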

[3] = target: Neuronal acetylcholine receptor subunit alpha-6 (Rattus norvegicus) (UniProt P43143); assay: Antagonist activity at alpha6 nAChR in rat striatum assessed as inhibition of nicotine-induced [3H]dopamine release at 100 nM relative to control
Method in brief: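 Superfused rat striatal slices preloaded with [3H]DA. Nicotine-evoked [3H]DA release was elicited by 10 μM nicotine with 100 nM analogue present. Inhibition is expressed as a percentage of the nicotine response under control conditions without analogue. At least 3 independent experiments, each in duplicate.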

Compound | Imax [1] [%] | pIC50 [2] | inhibition [3] [%]
c1ccc2c(c1)CCN(CCCCCCCCCCN1CCc3ccccc3C1)C2 | 74 | 8.00 | –
CC1=CCCN(CCCC#Cc2cc(C#CCCCN3CCC=C(C)C3)cc(C#CCCCN3CCC=C(C)C3)c2)C1 | 67 | 8.49 | 83
c1ccc2c(c1)CCN(CCCCCCCCCCCCN1CCc3ccccc3C1)C2 | 76 | 8.07 | –
CC1=CCCN(CCCCCCCCCCN2CCC=C(C)C2)C1 | 65 | 7.43 | 36
c1ccc2c[n+](CCCCCc3cc(CCCCC[n+]4ccc5ccccc5c4)cc(CCCCC[n+]4ccc5ccccc5c4)c3)ccc2c1 | – | – | 28
c1ccc2c[n+](CCCCCCCCCCCC[n+]3ccc4ccccc4c3)ccc2c1 | 53 | 7.40 | –
Cc1ccc[n+](CCCC#Cc2cc(C#CCCC[n+]3cccc(C)c3)cc(C#CCCC[n+]3cccc(C)c3)c2)c1 | 67 | 9.70 | 40
c1ccc2c(c1)CCN(CCCCCc1cc(CCCCCN3CCc4ccccc4C3)c(CCCCCN3CCc4ccccc4C3)cc1CCCCCN1CCc3ccccc3C1)C2 | 64 | 6.69 | 84
OCCCc1ccc[n+](CCCCCc2cc(CCCCC[n+]3cccc(CCCO)c3)c(CCCCC[n+]3cccc(CCCO)c3)cc2CCCCC[n+]2cccc(CCCO)c2)c1 | 63 | 8.52 | 41
Cc1ccc[n+](CCCCCCCCCC[n+]2cccc(C)c2)c1 | 63 | 6.74 | –
OCCCC1=CCCN(CCCCCc2cc(CCCCCN3CCC=C(CCCO)C3)c(CCCCCN3CCC=C(CCCO)C3)cc2CCCCCN2CCC=C(CCCO)C2)C1 | 64 | 7.52 | 40
c1ccc2c(c1)CCN(CCCCCc1cc(CCCCCN3CCc4ccccc4C3)cc(CCCCCN3CCc4ccccc4C3)c1)C2 | 58 | 9.46 | 58
C(#Cc1ccccc1C#CCCCN1CCc2ccccc2C1)CCCN1CCc2ccccc2C1 | – | – | 18
CC1=CCCN(CCCCCCCCCCCCN2CCC=C(C)C2)C1 | 60 | 9.02 | 50
c1ccc2c[n+](CCCCCCCCCC[n+]3ccc4ccccc4c3)ccc2c1 | 95 | 7.15 | –
C(#Cc1ccccc1C#CCCC[n+]1ccc2ccccc2c1)CCC[n+]1ccc2ccccc2c1 | 59 | 7.20 | –
c1ccc2c[n+](CCCCCc3cc(CCCCC[n+]4ccc5ccccc5c4)c(CCCCC[n+]4ccc5ccccc5c4)cc3CCCCC[n+]3ccc4ccccc4c3)ccc2c1 | 52 | 7.25 | –
Cc1ccc[n+](CCCCCCCCCCCC[n+]2cccc(C)c2)c1 | 63 | 8.70 | –
